Data set [1] has as its system HT-29. The experiment in a line: Cytotoxicity against human HT-29 cells assessed as cell survival after 72 hrs by MTT assay. It is filed as functional, cell-based. The gist of the method: (§1)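 Cells at 1 × 10^6 cells/ml were plated in RPMI 1640 without FCS; adherent lines (HT-29, ARH-77, Melanoma-624) were left overnight to attach first. Compound was added and MTT read after 72 h incubation at 37 °C, 5% CO2; IC50 derived.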

Data set [2] deals with ARH-77. Nature of the data set: Cytotoxicity against human ARH77 cells assessed as cell survival after 72 hrs by MTT assay. The class given is functional, cell-based. The gist of the method: as §1
(In general: Tetrazolium assays rely on reduction of a dye to a coloured formazan, in cell work by metabolically active cells.)

The nature of data set [3]: Cytotoxicity against human Melanoma-624 cells assessed as cell survival after 72 hrs by MTT assay. The conditions noted are these: Homo sapiens, 624, 72 h. It is filed as functional, cell-based. The gist of the method: as §1
Data set [4] concerns Jurkat. The experiment in a line: Cell cycle arrest at human Jurkat cells assessed as accumulation at sub G1 phase at 100 uM after 24 hrs by propidium iodide staining-based FACS flow cytometric analysis relative to control. It is filed as functional. The gist of the method:
(§2)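 Jurkat cells at 1 × 10^6 cells/ml were exposed to compound or vehicle (0.2% DMSO) for 24 h. They were then fixed in cold 70% ethanol, and RNAse (50 μg/ml) and PI were added in PBS. Cell-cycle distribution, including sub-G1, was read by flow cytometry. Data are mean ± s.d., with t test versus naïve control.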
A general note: Flow cytometry measures light scatter and fluorescence of single cells or particles in a stream.

The subject of data set [5] is Jurkat. Nature of the data set: Induction of apoptosis in human Jurkat cells assessed as increase in apoptotic cells at 100 uM after 24 hrs by annexin V-propidium iodide staining-based FACS flow cytometric analysis (reference value: 11.99%). It is filed as functional.
Data set [6] has as its system Mus musculus. The experiment in a line: Toxicity in nude mouse xenografted with human HT-29 cells assessed as adverse effect at 50 mg/kg, ip up to day 50. The class given is organism-based. The conditions noted are these: in vivo. Further details: dose 50 mg/kg, route intraperitoneal. An outline of the steps:
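HT-29 xenograft (1 × 10^6 cells sc) in female nude mice dosed ip once daily for 3 weeks (15 injections) in cremophor/ethanol/water (10:10:80), followed to day 50; general health checked daily by weighing and clinical examination.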

For data set [7], the system named is Jurkat. Nature of the data set: Cytotoxicity against human Jurkat cells assessed as cell survival after 72 hrs by MTT assay. The class given is functional, cell-based. An outline of the steps:
as §1

For data set [8], the system named is HT-29. The experiment in a line: Antitumor activity against human HT-29 cells xenografted in nude mouse assessed as tumor growth inhibition at 50 mg/kg, ip measured up to day 33. The class given is functional, organism-based. Further details: dose 50 mg/kg. (In general: In xenograft studies the graft and the host belong to different species.)
For data set [9], the system named is HT-29. Nature of the data set: Antitumor activity against human HT-29 cells xenografted in nude mouse assessed as tumor growth inhibition at 50 mg/kg, ip measured after 33 days. It is filed as functional, organism-based. Further details: dose 50 mg/kg. The gist of the method:
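Female nude mice 5–6 weeks old (SPF, ~22 °C, 12-h light–dark) injected sc with 1 × 10^6 HT-29 cells, randomized same day to 50 mg/kg (n=5) or vehicle cremophor/ethanol/water (10:10:80) (n=6). Once-daily ip injections for 3 weeks (15 injections), then 4 weeks follow-up; read-out was percentage of tumor-free mice over time.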

For data set [10], the system named is Jurkat. Nature of the data set: Cytotoxicity against human Jurkat cells assessed as cell survival after 72 hrs by MTT assay in presence of 10% FCS. The class given is functional, cell-based. The gist of the method: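 Jurkat MTT viability run in RPMI 1640 with 10% FCS, 72 h incubation with compound at 37 °C, 5% CO2; IC50 derived.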
In data set [11] the test system is Jurkat. Nature of the data set: Reduction of sphingomyelin synthesis in fluorescent Bodipy-12-ceramide-treated human Jurkat cells administered 30 mins prior to Bodipy-12-ceramide addition measured after 72 hrs by HPLC analysis in presence of 10% FCS. It is filed as functional, cell-based. An outline of the steps: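 Jurkat cells (0.75 × 10^6 cells/ml) in medium with 10% FCS received compound or vehicle (0.1% DMSO); 30 min later 0.25 μM Bodipy-12-ceramide was added. After 72 h, lipids were extracted with dichloromethane/methanol, and ceramide and sphingomyelin percentages were quantified by C18 HPLC with fluorescence detection (Ex 505, Em 530 nm). Mean ± s.d., t test versus vehicle.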

Data set [12] concerns Jurkat. The experiment in a line: Cell cycle arrest at human Jurkat cells assessed as accumulation at sub G1 phase at 20 to 50 uM after 24 hrs by propidium iodide staining-based FACS flow cytometric analysis. The conditions noted are these: 100 uM, in the assay text read “100 uM” for “20 to 50 uM”. It is filed as functional. An outline of the steps:
as §2

Setting [13] is: Homo sapiens, HT-29, 72 h, read-out: IC50.
The mark [14] stands for this setting: Homo sapiens, ARH-77, 72 h, read-out: IC50.

The record followed here is ChEMBL document CHEMBL2321694, “Novel 3-hydroxy vinylboronates influence sphingolipid metabolism, cause apoptosis in Jurkat cells and prevent tumor development in nude mice” (Bioorg Med Chem Lett, 2013).

Each structure is given as a SMILES string. Active and inactive are the calls of the source. The rule behind the calls is not given here.

Broadly, the IC50 is the concentration needed to halve the response being measured. Turning to `CCCCCCCC/C(=C\B1OC(C)(C)C(C)(C)O1)C(C)(O)CCCCCC` (stereo unspecified), the IC50 in [1] (setting [13]) was above 100 µM; in [2] (setting [14]), 79.1 µM.
Consider `CCC/C(=C\B1OC(C)(C)C(C)(C)O1)C(O)c1ccccc1` (stereo unspecified), for which the values for the IC50 in data set [1] (setting [13]) and in data set [2] (arh-77) were above 100 µM and “Not Active”, respectively.
Take `CCCCC/C(=C\B1OC(C)(C)C(C)(C)O1)C(O)(c1ccccc1)C1CC1` (stereo unspecified): the IC50 result is “Not Active” in [1] (ht-29) and 10.4 µM in data set [2] (setting [14]).
Consider `CCCCCCC(C)(O)/C(=C/B1OC(C)(C)C(C)(C)O1)CCC` (stereo unspecified), for which the IC50 in data set [1] (setting [13]) was 57.2 µM; in data set [2] (setting [14]), 33.9 µM.
Taken in the same sequence, the figures for `CCCCC(C)(O)/C(=C/B1OC(C)(C)C(C)(C)O1)CCC` (stereo unspecified) were 69.6 µM and 54.6 µM.
Taken in the same sequence, the figures for `CCC/C(=C\B1OC(C)(C)C(C)(C)O1)C(O)(c1ccccc1)C1CC1` (stereo unspecified) were 83.9 µM and 55.2 µM.
Turning to `CCCCCCCC/C(=C\B1OC(C)(C)C(C)(C)O1)C(O)(c1ccccc1)C1CC1` (stereo unspecified), the 50% inhibitory concentration (IC50) came to 32.3 µM in data set [3]; 18.3 µM in [1] (setting [13]); 16.3 µM in [7]; 6.36 µM in [2] (setting [14]); 84 µM in data set [10]. Besides, the “fold change (FC)” value in data set [4] is given as above 2. The Activity in data set [5] is 15.22%; in data set [6], “Non-toxic”; in data set [11], “Dose-dependent effect”. Moreover, the TGI entry in [8] is “Active”. Besides, the TGI result in [9] was “inactive”. The outcome in [12] was Active.
Turning to `CCC/C(=C\B1OC(C)(C)C(C)(C)O1)C1(O)CCCc2ccccc21` (stereo unspecified), the values for the IC50 in [1] (setting [13]) and in data set [2] (setting [14]) were 86.8 µM and 64.9 µM, respectively.
